Assay results: ChEMBL document CHEMBL2074563, “Involvement of multidrug resistance-associated proteins in regulating cellular levels of (-)-epigallocatechin-3-gallate and its methyl metabolites” (Biochem Biophys Res Commun, 2003)

Columns and labels:
Type in all cases: functional, cell-based
Settings in all cases: dog, mdck-ii
[1] = molecular target: T1, ATP-binding cassette sub-family C member 2 (Homo sapiens, UniProt Q92887); test: TP_TRANSPORTER: inhibition of EGCG in MRP2-expressing MDCKII cells
Procedure, shortened: (§1)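 MDCKII cells stably expressing human MRP1 or MRP2, grown to confluence, were preincubated for 2 h in serum-free HBSS. They were then exposed to [3H]EGCG (10 µM, 0.25 µCi/ml) in HBSS with 100 µM ascorbic acid, plus an efflux inhibitor or DMSO vehicle, for 1 h at 37 °C. Inhibitors were 10 µM indomethacin, 1 mM probenecid or 50 µM MK-571. Cells were washed in ice-cold PBS and lysed in 0.2 N NaOH. Cell-associated radioactivity was counted by scintillation and expressed as a ratio to the no-inhibitor control (mean ± SD, n = 4).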

[2] = molecular target: T2, Multidrug resistance-associated protein 1 (Homo sapiens, UniProt P33527); test: TP_TRANSPORTER: inhibition of EGCG in MRP1-expressing MDCKII cells; procedure, shortened: as §1
[3] = molecular target: T2, Multidrug resistance-associated protein 1; test: TP_TRANSPORTER: uptake in MRP1-expressing MDCKII cells; procedure, shortened: as §1
[4] = molecular target: T1, ATP-binding cassette sub-family C member 2; test: TP_TRANSPORTER: uptake in MRP2-expressing MDCKII cells; procedure, shortened: as §1

T2 sequence (P33527 whole entry): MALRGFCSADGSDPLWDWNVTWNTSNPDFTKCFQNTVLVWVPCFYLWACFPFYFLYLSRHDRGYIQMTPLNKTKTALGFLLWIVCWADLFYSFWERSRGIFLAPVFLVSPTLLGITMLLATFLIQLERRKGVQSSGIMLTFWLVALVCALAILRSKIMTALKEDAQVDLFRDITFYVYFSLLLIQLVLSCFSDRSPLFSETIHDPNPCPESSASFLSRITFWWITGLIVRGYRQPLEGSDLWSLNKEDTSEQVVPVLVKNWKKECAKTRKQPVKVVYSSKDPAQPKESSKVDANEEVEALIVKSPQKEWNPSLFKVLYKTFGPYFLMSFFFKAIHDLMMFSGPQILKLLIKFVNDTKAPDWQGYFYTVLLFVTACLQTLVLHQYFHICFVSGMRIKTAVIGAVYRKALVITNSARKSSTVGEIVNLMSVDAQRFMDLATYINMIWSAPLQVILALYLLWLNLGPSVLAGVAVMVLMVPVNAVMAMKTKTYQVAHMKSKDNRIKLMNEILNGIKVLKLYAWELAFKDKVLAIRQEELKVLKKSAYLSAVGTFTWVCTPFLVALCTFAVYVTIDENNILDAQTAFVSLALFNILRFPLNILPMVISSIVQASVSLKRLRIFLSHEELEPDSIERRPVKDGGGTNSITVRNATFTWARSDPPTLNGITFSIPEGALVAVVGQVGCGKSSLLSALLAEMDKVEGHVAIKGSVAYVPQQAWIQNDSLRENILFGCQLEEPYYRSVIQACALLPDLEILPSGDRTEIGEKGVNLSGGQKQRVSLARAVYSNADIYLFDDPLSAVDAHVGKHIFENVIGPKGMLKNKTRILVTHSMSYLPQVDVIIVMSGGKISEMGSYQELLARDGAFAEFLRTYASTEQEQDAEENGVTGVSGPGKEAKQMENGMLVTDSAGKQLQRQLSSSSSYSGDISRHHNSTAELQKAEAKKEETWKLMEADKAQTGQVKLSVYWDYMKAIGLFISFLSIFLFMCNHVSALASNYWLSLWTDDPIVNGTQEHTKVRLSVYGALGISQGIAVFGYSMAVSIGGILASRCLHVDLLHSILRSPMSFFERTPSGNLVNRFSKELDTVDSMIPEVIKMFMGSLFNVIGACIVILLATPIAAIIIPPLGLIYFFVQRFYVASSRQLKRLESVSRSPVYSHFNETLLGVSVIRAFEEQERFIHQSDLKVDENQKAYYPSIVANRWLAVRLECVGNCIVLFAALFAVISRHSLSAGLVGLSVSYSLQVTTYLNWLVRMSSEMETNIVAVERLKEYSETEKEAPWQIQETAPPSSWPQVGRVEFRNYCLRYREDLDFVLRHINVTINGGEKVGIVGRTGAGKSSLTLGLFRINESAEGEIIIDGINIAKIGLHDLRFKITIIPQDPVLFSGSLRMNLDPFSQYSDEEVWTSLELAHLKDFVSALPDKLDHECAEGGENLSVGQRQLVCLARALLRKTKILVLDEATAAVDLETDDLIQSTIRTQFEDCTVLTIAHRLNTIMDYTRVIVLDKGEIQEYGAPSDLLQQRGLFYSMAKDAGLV
T1 sequence (Q92887 whole entry): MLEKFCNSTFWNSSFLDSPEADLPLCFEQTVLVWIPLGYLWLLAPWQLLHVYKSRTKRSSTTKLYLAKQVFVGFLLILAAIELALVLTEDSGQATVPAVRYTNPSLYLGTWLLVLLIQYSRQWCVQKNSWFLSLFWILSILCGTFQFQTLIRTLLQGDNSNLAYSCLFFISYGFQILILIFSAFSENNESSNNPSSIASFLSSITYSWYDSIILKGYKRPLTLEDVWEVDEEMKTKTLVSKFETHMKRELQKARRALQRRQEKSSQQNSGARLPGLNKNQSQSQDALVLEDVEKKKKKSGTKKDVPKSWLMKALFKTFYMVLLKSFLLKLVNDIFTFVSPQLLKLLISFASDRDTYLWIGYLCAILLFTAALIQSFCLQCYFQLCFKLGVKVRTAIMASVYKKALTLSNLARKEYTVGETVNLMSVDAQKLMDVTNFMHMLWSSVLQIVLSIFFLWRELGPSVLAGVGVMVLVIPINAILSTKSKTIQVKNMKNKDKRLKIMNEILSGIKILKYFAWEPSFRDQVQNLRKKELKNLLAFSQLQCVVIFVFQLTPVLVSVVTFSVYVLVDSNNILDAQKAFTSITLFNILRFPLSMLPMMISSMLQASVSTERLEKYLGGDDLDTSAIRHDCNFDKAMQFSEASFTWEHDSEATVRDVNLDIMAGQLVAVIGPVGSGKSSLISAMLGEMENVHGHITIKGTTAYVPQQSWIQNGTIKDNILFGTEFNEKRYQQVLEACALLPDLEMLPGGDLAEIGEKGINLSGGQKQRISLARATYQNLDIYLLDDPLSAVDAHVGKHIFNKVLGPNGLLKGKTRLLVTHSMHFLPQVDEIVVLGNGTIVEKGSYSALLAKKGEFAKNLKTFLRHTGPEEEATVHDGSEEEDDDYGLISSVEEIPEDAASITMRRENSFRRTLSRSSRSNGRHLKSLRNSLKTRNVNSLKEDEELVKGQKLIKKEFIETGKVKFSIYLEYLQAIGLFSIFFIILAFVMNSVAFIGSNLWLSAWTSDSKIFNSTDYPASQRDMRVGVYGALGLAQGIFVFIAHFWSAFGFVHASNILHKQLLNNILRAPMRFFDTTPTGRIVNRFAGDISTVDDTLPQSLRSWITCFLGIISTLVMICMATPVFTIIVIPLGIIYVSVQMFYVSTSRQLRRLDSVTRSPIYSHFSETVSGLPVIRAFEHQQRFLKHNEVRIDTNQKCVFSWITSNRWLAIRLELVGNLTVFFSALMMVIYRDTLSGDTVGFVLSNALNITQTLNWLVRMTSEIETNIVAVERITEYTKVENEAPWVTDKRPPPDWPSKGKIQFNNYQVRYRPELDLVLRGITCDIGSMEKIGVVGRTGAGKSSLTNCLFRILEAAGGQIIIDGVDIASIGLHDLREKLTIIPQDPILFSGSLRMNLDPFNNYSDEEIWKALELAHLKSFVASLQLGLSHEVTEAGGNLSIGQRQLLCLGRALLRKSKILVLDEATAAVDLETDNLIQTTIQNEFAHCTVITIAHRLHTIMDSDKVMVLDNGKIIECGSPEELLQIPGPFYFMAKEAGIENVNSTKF

Activity [2]	Compound	also measured
inhibitor []	COc1ccc(-c2coc3cc(O)cc(O)c3c2=O)cc1 [BIOCHANIN]	
inhibitor []	COc1cc(CCC(=O)CC(=O)CCc2ccc(O)c(OC)c2)ccc1O [TETRAHYDROCURCUMIN]	
inhibitor []	COc1ccc2c(c1)c(CC(=O)O)c(C)n2C(=O)c1ccc(Cl)cc1 [INDOMETHACIN]	
inhibitor []	O=c1c(-c2ccc(O)cc2)coc2cc(O)cc(O)c12 [GENISTEIN]	
inhibitor []	COc1ccc(-c2coc3cc(O)ccc3c2=O)cc1 [FORMONONETIN]	
inhibitor []	O=c1c(-c2ccc(O)cc2)coc2cc(O)ccc12 [DAIDZEIN]	

The remaining lines, values behind:

Compound	Activity [2]	also measured
CN(C)C(=O)CCSC(SCCC(=O)O)c1cccc(/C=C/c2ccc3ccc(Cl)cc3n2)c1 (stereo not given) [MK-571]		Activity [1]: inhibitor []
COc1cc(/C=C/C(=O)CC(=O)/C=C/c2ccc(O)c(OC)c2)ccc1O [CURCUMIN]	inhibitor []	
CCCN(CCC)S(=O)(=O)c1ccc(C(=O)O)cc1 [PROBENECID]	inhibitor []	Activity [1]: inhibitor []
COc1c(O)cc(C(=O)O[C@@H]2Cc3c(O)cc(O)cc3O[C@@H]2c2cc(O)c(O)c(O)c2)cc1O		Activity [3]: substrate []; Activity [4]: substrate []
CC[C@]1(O)C[C@H]2CN(CCc3c([nH]c4ccccc34)[C@@](C(=O)OC)(c3cc4c(cc3OC)N(C=O)[C@H]3[C@@](O)(C(=O)OC)[C@H](OC(C)=O)[C@]5(CC)C=CCN6CC[C@]43[C@@H]65)C2)C1 [VINCRISTINE]		Activity [1]: inhibitor []
COc1c(O)cc(C(=O)O[C@@H]2Cc3c(O)cc(O)cc3O[C@@H]2c2cc(O)c(OC)c(O)c2)cc1O		Activity [3]: substrate []; Activity [4]: substrate []
